Test results taken from ChEMBL document CHEMBL4316597, “Design, Synthesis, and Biological Evaluation of Itaconic Acid Derivatives as Potential Anti-Influenza Agents” (J Med Chem, 2019).
pEC50: −log10 of the molar value. Active and inactive are the calls of the source. The calls are words filed in the database; no cut-off is given here.

How the values were obtained:
[1] = Selectivity ratio of CC50 for MDCK cells to EC50 for Influenza A virus (A/WSN/33); assay type: toxicity; conditions: dog, read-out: Ratio CC50/EC50
In short: (§1)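 SI is calculated as CC50 (MDCK, 72 h MTT) divided by EC50 (72 h crystal-violet CPE assay in MDCK).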

[2] = Cytotoxicity against human RD cells assessed as cell death after 72 hrs by MTT assay; assay type: cell-based
In short: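 MDCK or RD cells at 2 × 10^4/well in E10, overnight at 37 °C/5% CO2, DPBS wash, then exposed to graded compound concentrations for 72 h. MTT added for 3 h, formazan dissolved in DMSO, absorbance read at 570 nm. CC50 (50% cell death) by Reed–Muench.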

Influenza A virus [3] = assay: Antiviral activity against Influenza A virus A/TW/3446/02 (H3N2) infected in MDCK cells after 72 hrs by crystal violet-staining based assay; assay type: functional, organism-based
In short: (§2)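 Cells seeded at 2 × 10^4/well in E10 (DMEM, 10% FBS), 16–24 h at 37 °C/5% CO2, washed with DPBS, then infected at nine-fold TCID50 with or without serial compound concentrations. Influenza is run in MDCK and enterovirus/rhinovirus in RD. Incubated 72 h, fixed in 4% paraformaldehyde, stained with 0.1% crystal violet, and read for cell density. EC50 = 50% CPE inhibition by Reed–Muench; mean ± S.D. of at least three runs.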

[4] = Selectivity ratio of CC50 for MDCK cells to EC50 for pandemic Influenza A virus A/TW/2235/09 (H1N1) SO4; assay type: toxicity; conditions: dog, read-out: Ratio CC50/EC50
In short: (§3)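 MDCK cells (2 × 10^4/well, E10, 16–24 h) infected at nine-fold TCID50 with compound for 72 h, 37 °C, 5% CO2. Cells were fixed in 4% paraformaldehyde and stained with crystal violet; EC50 is from Reed–Muench. For CC50, cells had compound alone for 72 h, then MTT 3 h, DMSO, A570, Reed–Muench. SI = CC50/EC50; three independent experiments.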

[5] = Selectivity ratio of CC50 for MDCK cells to EC50 for Influenza A virus A/TW/00482/13; assay type: toxicity; conditions: dog, read-out: Ratio CC50/EC50; in short: as §1
[6] = Selectivity ratio of CC50 for MDCK cells to EC50 for Influenza A virus A/TW/03384/13; assay type: toxicity; conditions: dog, read-out: Ratio CC50/EC50; in short: as §3
Enterovirus A71 = assay: Antiviral activity against Enterovirus A71 TW/2231/1998 infected in human RD cells after 72 hrs by crystal violet-staining based assay; assay type: functional, organism-based; conditions: Enterovirus A, TW/2231/1998, RD; in short: as §2
enterovirus D68 = assay: Antiviral activity against Enterovirus D68 TW/2795/2014 clade B3 infected in human RD cells after 72 hrs by crystal violet-staining based assay; assay type: functional, organism-based; conditions: Enterovirus D, TW/2795/2014 clade B3, RD; in short: as §2
Influenza A virus [7] = assay: Antiviral activity against Influenza A virus (A/WSN/33) infected in MDCK cells assessed as inhibition of virus-induced cytopathic effects at 10 uM after 36 hrs by microscopic analysis; assay type: functional, organism-based; conditions: A/WSN/1933(H1N1)
In short: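 MDCK cells (2 × 10^5/well) grown 16–24 h, infected with A/WSN/33 at MOI 0.5 for 1 h, rinsed twice with DPBS, then kept in serum-free E0 with 10 μM compound at 37 °C. Cell morphology checked by light microscopy at 12 and 36 h pi. Drug-only and virus-only arms included; three repetitions.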

[8] = target: Hemagglutinin (Influenza A virus) (UniProt B4URE7); assay: Inhibition Influenza A virus (A/WSN/33) HA infected in guinea pig RBC assessed as reduction in hemagglutination at serial dilution from 50 uM after 1 hr by HAI assay; conditions: Influenza A virus (A/WSN/1933(H1N1))
In short: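 Virus titrated on 0.5% guinea pig RBCs to define 1 HA unit; 4 HA units used. Compound two-fold serially diluted from 50 µM and mixed with virus for 30 min at room temperature, or tested without virus for direct agglutination. 0.5% RBCs then added and agglutination scored after 1 h. DMSO/RBC-only and virus-only controls included.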

Influenza A virus [9] = assay: Inhibition of viral RNA synthesis in Influenza A virus (A/WSN/33) infected in MDCK cells at 10 uM measured up to 9 hrs post infection by RT-qPCR analysis; assay type: functional, organism-based; conditions: A/WSN/1933(H1N1)
In short: (§4)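 MDCK monolayers (5 × 10^5/well) infected with A/WSN/33, then given 10 μM compound during or after infection. Total RNA extracted with TRIzol at 0, 3, 6 and 9 h pi. Viral RNA quantified by RT-qPCR with M1-specific primers, GAPDH used for quantitative standards. Representative of three independent experiments.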

Influenza A virus [10] = assay: Inhibition of viral RNA synthesis in Influenza A virus (A/WSN/33) infected in MDCK cells assessed as effect on matrix protein 1 RNA level at 10 uM measured up to 9 hrs post infection by RT-qPCR analysis; assay type: functional, organism-based; conditions: A/WSN/1933(H1N1); in short: as §4
Influenza A virus [11] = assay: Inhibition of viral protein synthesis in Influenza A virus (A/WSN/33) infected in MDCK cells assessed as effect on NP protein level at 10 uM measured up to 9 hrs post infection by Western blot analysis; assay type: functional, organism-based; conditions: A/WSN/1933(H1N1)
In short: (§5)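 MDCK cells (5 × 10^5/well) infected with A/WSN/33 at MOI 0.1, washed twice, then held in E0 with or without 10 μM compound. Lysed in Triton X-100/deoxycholate buffer, equal protein separated by SDS-PAGE, and immunoblotted for viral proteins with GAPDH as loading control. Time-course harvests up to 9 h pi.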

Influenza A virus [12] = assay: Inhibition of viral protein synthesis in Influenza A virus (A/WSN/33) infected in MDCK cells assessed as effect on M1 protein level at 10 uM measured up to 9 hrs post infection by Western blot analysis; assay type: functional, organism-based; conditions: A/WSN/1933(H1N1); in short: as §5
Influenza A virus [13] = assay: Inhibition of viral protein synthesis in Influenza A virus (A/WSN/33) infected in MDCK cells assessed as effect on NS2 protein level at 10 uM measured up to 9 hrs post infection by Western blot analysis; assay type: functional, organism-based; conditions: A/WSN/1933(H1N1); in short: as §5
Influenza A virus [14] = assay: Inhibition of viral protein synthesis in Influenza A virus (A/WSN/33) infected in MDCK cells assessed as effect on PA protein level at 10 uM measured up to 9 hrs post infection by Western blot analysis; assay type: functional, organism-based; conditions: A/WSN/1933(H1N1); in short: as §5
Influenza A virus [15] = assay: Inhibition of viral protein sub-cellular distribution in Influenza A virus (A/WSN/33) infected in MDCK cells assessed as reduction in NS2 protein distribution to cytoplasm at 10 uM measured after 9 hrs post infection by IF-staining based microscopy; assay type: functional, organism-based; conditions: A/WSN/1933(H1N1)
In short: (§6)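 MDCK cells grown on coverslips (2 × 10^5/well, 16 h), infected at MOI 0.1 for 1 h, washed, then kept in E0 with test compound (1 or 10 μM) or LMB 10 nM; DMSO 0.05% as mock. Fixed at 9 h pi in 4% paraformaldehyde and immunostained for M1, NP, NS2 or PA (1:50), with Hoechst nuclear stain. Viewed by confocal microscopy at 63×. NP nuclear/cytoplasmic intensity ratio quantified; three independent experiments.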

Influenza A virus [16] = assay: Inhibition of viral protein sub-cellular distribution in Influenza A virus (A/WSN/33) infected in MDCK cells assessed as reduction in PA protein distribution to cytoplasm at 10 uM measured after 9 hrs post infection by IF-staining based microscopy; assay type: functional, organism-based; conditions: A/WSN/1933(H1N1); in short: as §6
Influenza A virus [17] = assay: Inhibition of viral protein sub-cellular distribution in Influenza A virus (A/WSN/33) infected in MDCK cells assessed as reduction in M1 protein distribution to cytoplasm at 10 uM measured after 9 hrs post infection by IF-staining based microscopy; assay type: functional, organism-based; conditions: A/WSN/1933(H1N1); in short: as §6

Sequence of Hemagglutinin (Influenza A virus) (B4URE7 as listed by the source): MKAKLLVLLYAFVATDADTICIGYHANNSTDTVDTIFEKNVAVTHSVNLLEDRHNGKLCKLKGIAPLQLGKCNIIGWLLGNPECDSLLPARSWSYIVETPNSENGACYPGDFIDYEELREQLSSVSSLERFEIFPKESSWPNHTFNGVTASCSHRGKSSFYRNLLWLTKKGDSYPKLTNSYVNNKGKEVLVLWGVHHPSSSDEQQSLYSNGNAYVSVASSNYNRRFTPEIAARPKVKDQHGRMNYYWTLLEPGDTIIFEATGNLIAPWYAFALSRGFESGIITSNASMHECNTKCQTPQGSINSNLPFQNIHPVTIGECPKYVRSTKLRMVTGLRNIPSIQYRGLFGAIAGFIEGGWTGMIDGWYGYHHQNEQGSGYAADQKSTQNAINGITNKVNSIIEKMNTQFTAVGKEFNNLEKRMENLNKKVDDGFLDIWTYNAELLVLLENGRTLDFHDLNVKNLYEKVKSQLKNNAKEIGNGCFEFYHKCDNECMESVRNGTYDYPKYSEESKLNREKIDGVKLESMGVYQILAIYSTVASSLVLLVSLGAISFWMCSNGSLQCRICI

For `C=C(CC(=O)Nc1ccc(F)cc1F)C(=O)Nc1ccc(F)cc1F`, the selectivity ratio [1] was 29.8, the CC50 at 72 h [2] was 74.6 µM and the pEC50 (Influenza A virus [3]) was 5.34. For the same molecule, the selectivity ratio [4] was 36, the selectivity ratio [5] was 22 and the selectivity ratio [6] was 23. The pEC50 (Enterovirus A71) was 5.35, the pEC50 (enterovirus D68) was < 4.30 and the Activity (Influenza A virus [7]) was “Active”. For the same molecule, the inhibition [8] was “inactive”, the inhibition (Influenza A virus [9]) was “inactive” and the inhibition (Influenza A virus [10]) was “inactive”. The inhibition (Influenza A virus [11]) was “inactive”, the inhibition (Influenza A virus [12]) was “inactive” and the inhibition (Influenza A virus [13]) was “inactive”. The inhibition (Influenza A virus [14]) was “inactive”, the inhibition (Influenza A virus [15]) was “inactive” and the inhibition (Influenza A virus [16]) was “inactive”. The inhibition (Influenza A virus [17]) was “inactive”.
